This is a sample that favours compounds with a hit; in the whole collection about 2.5% have one here.
UHRF1 MBD2 ctr = UHRF1 methylated DNA binding inhibitors, primary screen, counter-screen for MBD2 inhibitor project, biochemical, TR-FRET, human UHRF1, single concentration; actives 0.75% (n = 370,000); inhibition, % at 4.4 µM; UHRF1 binding to methylated oligo; AID 687016, 2013;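 further: UHRF1 SRA domain binding a hemimethylated CpG hairpin DNA probe; 0% = median of test compound wells and 100% = reference inhibitor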
MBD2 DNA inh = inhibitors of MBD2 binding to methylated DNA, primary screen, biochemical, TR-FRET, DNA-binding domain, human; MBD2 binding to methylated oligonucleotide; inhibition, % at 4.4 µM; actives 0.31% (n = 370,000); AID 686964, 2013; in the data active means inhibition above about 13%
SUMO1 PPI mod = modulators of SUMO1 protein-protein interactions, primary screen, biochemical, uHTS. Small ubiquitin-related modifier 1 (Homo sapiens), P63165. SUMO1 binding to a labelled peptide, TR-FRET, 1 h. inhibition, % at 20 µM. actives 0.33% (n = 360,000); in the data active means inhibition above about 37%
HCV NS3 hel inh = inhibitors of HCV NS3 helicase, primary screen, biochemical, Cy5 molecular beacon fluorescence | AID 1800, 2009 | NS3 helicase DNA unwinding | inhibition, % at 10.9 µM | actives 0.56% (n = 290,000);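 active means inhibition above the mean of all tested compounds plus 3 SD, set per campaign, cut at about 35% in these data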;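 further: 0% = DMSO wells and 100% = thioflavine S control wells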
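Material: hepatitis C virus NS3 helicase domain fragment enzyme; measured by: Cy5 fluorescence, 0 and 60 min reads; control set: DMSO and thioflavine S; incubation: 60 min unwinding reaction at 25 °C after ATP addition; read-out basis: % inhibition from 60/0 min fluorescence ratio, DMSO 0%, thioflavine S 100%; repeats: singlicate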
DSG3 Ab inh = inhibitors of pemphigus antibody binding to DSG3, primary screen, biochemical, bead-based, flow cytometry, scFv-GFP. Desmoglein-3 (Homo sapiens), P32926. DSG3-coupled beads, scFv-anti-DSG3-GFP binding; hits give low values. binding (percent of control), % at 10 µM. actives 0.48% (n = 310,000). AID 588358, 2011;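 active means binding more than 3 SD below its plate's average and above zero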;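 further: hits lower antibody fragment binding to DSG3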
DNMT1 block = human DNMT1 methyltransferase inhibitors, primary screen, biochemical, molecular beacon, fluorescence, HinP1I cleavage, uHTS; DNA (cytosine-5)-methyltransferase 1 (Homo sapiens), P26358; inhibition (reported as % activation of signal), % at 10 µM; actives 0.83% (n = 360,000); AID 588458, 2011; in the data active means inhibition above about 50%
Target sequence (P26358 504-1616 limits assumed): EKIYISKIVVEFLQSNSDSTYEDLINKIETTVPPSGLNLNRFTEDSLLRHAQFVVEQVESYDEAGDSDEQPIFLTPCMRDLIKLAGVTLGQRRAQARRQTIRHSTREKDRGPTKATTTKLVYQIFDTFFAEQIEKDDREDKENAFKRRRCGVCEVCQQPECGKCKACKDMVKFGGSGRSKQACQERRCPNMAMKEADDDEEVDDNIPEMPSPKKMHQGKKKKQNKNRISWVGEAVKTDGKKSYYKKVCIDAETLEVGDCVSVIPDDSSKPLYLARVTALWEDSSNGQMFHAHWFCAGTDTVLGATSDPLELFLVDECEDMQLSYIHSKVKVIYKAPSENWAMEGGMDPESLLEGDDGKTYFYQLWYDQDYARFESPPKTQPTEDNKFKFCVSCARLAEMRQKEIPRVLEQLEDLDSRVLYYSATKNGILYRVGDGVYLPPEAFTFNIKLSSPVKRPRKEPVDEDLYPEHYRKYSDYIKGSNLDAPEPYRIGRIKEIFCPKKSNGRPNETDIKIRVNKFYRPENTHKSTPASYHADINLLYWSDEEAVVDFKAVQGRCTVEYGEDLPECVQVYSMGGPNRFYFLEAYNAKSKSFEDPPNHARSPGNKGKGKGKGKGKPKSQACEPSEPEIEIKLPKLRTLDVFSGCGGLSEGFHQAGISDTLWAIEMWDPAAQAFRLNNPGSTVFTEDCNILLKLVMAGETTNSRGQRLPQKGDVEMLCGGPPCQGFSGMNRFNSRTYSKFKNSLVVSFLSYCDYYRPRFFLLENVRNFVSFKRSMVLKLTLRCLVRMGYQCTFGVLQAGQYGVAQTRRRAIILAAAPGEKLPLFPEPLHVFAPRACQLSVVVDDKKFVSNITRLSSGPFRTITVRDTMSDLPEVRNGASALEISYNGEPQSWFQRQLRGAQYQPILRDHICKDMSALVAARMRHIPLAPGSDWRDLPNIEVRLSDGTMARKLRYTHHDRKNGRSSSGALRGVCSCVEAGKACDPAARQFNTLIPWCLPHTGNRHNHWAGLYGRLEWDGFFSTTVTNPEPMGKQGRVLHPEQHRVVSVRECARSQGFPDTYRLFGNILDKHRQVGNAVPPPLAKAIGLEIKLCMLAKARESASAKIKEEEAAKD
Beacon interf DR = spectral interference with molecular beacon fluorescence, dose response, artefact control for DNMT1 inhibitor project, biochemical, fluorescent molecular beacon | shares compounds with DNMT1 block | spectral interference counter-screen | IC50, µM | 200 tested, under 10 active | AID 602382, 2012; call rule not given here
DNMT1 inh conf = DNMT1 methyltransferase inhibitor retest, confirmation, biochemical, molecular beacon, fluorescence, single concentration; inhibition, % at 10 µM; shares compounds with DNMT1 block; actives 8% (n = 2,300); DNMT1 molecular beacon HinP1I cleavage;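 active means average inhibition of at least 30% in the single-concentration confirmation test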
Beacon interf = shows spectral interference in the DNMT1 beacon assay; shares compounds with DNMT1 block; DNMT1 molecular beacon spectral interference counterscreen, fluorescence 485/520; activation (fluorescence interference), % at 10 µM; actives 1% (n = 2,300);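 active means activation of at least 30% at 10 µM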;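 further: DNMT1 catalytic domain with a HinP1I cleavage step and a FAM/dabcyl DNA beacon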
UHRF1 ctr MBD2 = UHRF1 methylated DNA binding inhibitors, counter-screen for MBD2 inhibitor project, biochemical, TR-FRET, human UHRF1 | UHRF1 binding to methylated oligonucleotide | inhibition, % at 4.4 µM | actives 25% (n = 1,000) | shares compounds with MBD2 DNA inh;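 further: UHRF1 SRA domain binding a labeled hemimethylated CpG hairpin DNA; 0% = vehicle only and 100% = reference inhibitor with vehicle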
MBD2 confirm = inhibitors of MBD2 binding to methylated DNA, confirmation, biochemical, TR-FRET, DNA-binding domain, human | shares compounds with MBD2 DNA inh | TR-FRET MBD2-DBD binding to methylated oligonucleotide | inhibition, % at 4.4 µM | actives 26% (n = 1,000) | AID 720531, 2013; in the data active means inhibition above about 14%
* marks the source's active call; other numbers are inactive results; ? = inconclusive; / = no result shown. Unless noted, no stated cut-off is given here; in the data, active means inhibition above about 21%; inactive means the rest.

SMILES	UHRF1 MBD2 ctr	MBD2 DNA inh	SUMO1 PPI mod	HCV NS3 hel inh	DSG3 Ab inh	DNMT1 block	DNMT1 inh conf	Beacon interf	UHRF1 ctr MBD2	MBD2 confirm	others
COc1ccc(OC)c(NC(=O)COC(=O)c2cc3c(s2)CCC3)c1	47.4*	18.6*	6.5	21.4	72.7	89.2*	19.3	1.6	40.3*	35.0*
O=C(CCNC(=O)c1ccccc1)OCN1C(=O)c2ccccc2C1=O	4.4	-1.5	-4.5	-7.5	87.3	8.1	/	/	/	/
Cc1ccc(S(=O)(=O)n2cnc3cc([N+](=O)[O-])ccc32)cc1C	1.3	13.8*	-10.1	-5.2	98.8	0.3	/	/	5.6	3.6
C[C@H](CO)N1C[C@H](C)[C@@H](CN(C)Cc2ccc(-c3ccccc3)cc2)Oc2c(NS(=O)(=O)c3cn(C)cn3)cccc2C1=O	-1.2	-2.4	4.7	/	88.3	-5.0	/	/	/	/
O=C(O)CCCCCN1C(=O)/C(=C\c2cn(-c3ccccc3)nc2-c2cccs2)SC1=S	2.0	-1.4	114.4*	28.5	95.1	84.8*	44.0*	-5.4	/	/	Beacon interf DR=60.1*
CC(C)(C)C1CCC(=O)N(CCSc2ccccc2)CC1 (stereo not drawn)	5.0	-3.4	2.0	-1.5	106.4	0.2	/	/	/	/
COc1cccc(C(=O)NC2CC3CCCC(C2)N3CC(=O)Nc2ccccc2)c1 (stereo not drawn)	20.6	13.2*	7.8	0.2	102.9	-9.0	/	/	12.1	4.6
CN(CCC#N)C(=O)COC(=O)c1c2c(nc3ccccc13)/C(=C\c1ccco1)CC2	41.1*	20.1*	57.3*	/	123.4	77.1*	7.5	6.5	34.6*	28.9*
CCCCn1nnnc1SCC(=O)c1ccccc1F	-1.2	3.7	-2.3	1.8	88.8	-2.5	/	/	/	/
CC1Sc2ccc(S(=O)(=O)CCC(=O)N3CCCC3)cc2NC1=O (stereo not drawn)	-0.4	0.3	4.2	15.9	95.0	2.9	/	/	/	/
CCOC(=O)c1cc(-c2ccc(N3CCOCC3)cc2)nn1-c1ccccc1C(=O)O	19.7	22.7*	105.6*	14.2	90.3	94.2*	34.5*	-4.4	26.7*	26.6*	Beacon interf DR=>99
COc1cccc2cc(C(=O)Nc3cccc(C)n3)c(=O)oc12	/	/	-11.9	/	95.1	74.2*	2.4	2.7	/	/
COc1ccc(OC)c(N2C(=O)[C@@H]3C(c4ccccc4Cl)=NO[C@@H]3C2=O)c1	66.9*	25.6*	13.1	13.6	98.5	114.5*	60.5*	2.0	38.2*	18.0*	Beacon interf DR=>99
COc1cc2c(cc1OC)C(COc1ccccc1OC)N(C(=O)C(C)(C)C)CC2 (stereo not drawn)	-1.9	-4.2	-1.4	0.1	?	-0.9	/	/	/	/
CCOC(=O)N1CCN(C(=O)C[C@@H]2C[C@@]3(C(=O)OCC)CCCC=C3N(CCC3=CCCCC3)C2=O)CC1	1.3	20.3*	10.9	/	/	/	/	/	6.6	5.0
Cc1ccc(C(=O)N/C(=C/c2ccc(Cl)cc2)C(=O)NCC2CCCO2)cc1 (stereo not drawn)	-3.7	-7.1	-3.7	1.5	101.1	-0.6	/	/	/	/
Cc1c(NS(=O)(=O)c2cccc(C(=O)O)c2)c(=O)n(-c2ccccc2)n1C	1.3	3.6	-0.9	7.8	118.0	3.8	/	/	/	/
CCc1ccccc1Nc1nc(N)nc(COC(=O)c2c(C)noc2C)n1	23.3*	13.6*	-1.5	/	102.8	0.7	/	/	4.0	4.7
COC(=O)C1(C)NCCc2c1[nH]c1ccccc21 (stereo not drawn)	-0.2	-3.8	5.0	/	101.6	-0.7	/	/	/	/
COc1ccc(C2=NN(c3nc(-c4ccccc4)c(CC(=O)O)s3)C(c3ccco3)C2)cc1 (stereo not drawn)	-1.4	-1.7	4.2	30.1	124.2	56.4*	4.0	0.8	/	/
c1ccc2c(c1)c1c(c3ccccc32)CN2CCCC2C1 (stereo not drawn)	26.3*	36.5*	-16.9	/	/	54.1*	28.9	0.0	33.8*	49.0*	Beacon interf DR=>99
CCCN(C(=O)c1cn(CC)c2nc(C)ccc2c1=O)c1c(N)n(Cc2ccccc2)c(=O)[nH]c1=O	18.9	-7.9	2.0	1.5	98.6	-11.7	/	/	/	/
CC(=O)Nc1cccc(NC(=O)c2cc(-c3cccnc3)nc3ccc(Br)cc23)c1	-1.3	-3.3	-10.0	-15.1	101.3	-10.7	/	/	/	/
O=C(O)c1ccc(NC(=O)c2cn(-c3ccccc3)nc2-c2ccc(F)cc2)cc1	-1.1	-7.5	1.3	1.6	95.0	1.0	/	/	/	/
CCCCCCCCc1nnc(NC(=O)c2ccco2)s1	0.1	0.5	0.5	8.4	99.7	112.7*	58.7*	3.5	/	/	Beacon interf DR=>99
SMILES	UHRF1 MBD2 ctr	MBD2 DNA inh	SUMO1 PPI mod	HCV NS3 hel inh	DSG3 Ab inh	DNMT1 block	DNMT1 inh conf	Beacon interf	UHRF1 ctr MBD2	MBD2 confirm	others
Oc1ccc[n+](CC(O)c2ccccc2)c1 (stereo not drawn)	-0.9	0.1	-3.2	/	96.8	2.9	/	/	/	/
COc1ccc(Cl)cc1-c1cc(C(=O)NCc2cccc(C(F)(F)F)c2)[nH]n1	0.1	-4.4	2.4	/	/	58.0*	1.4	0.8	/	/
CCc1nnc(NC(=O)CN2CCN(Cc3ccccc3C)CC2)s1	-0.7	2.7	1.2	-5.1	113.6	0.8	/	/	/	/
CCOC(=O)c1cc([N+](=O)[O-])sc1NC(=O)CC	-1.4	-0.3	-25.8	1.3	112.1	2.4	/	/	/	/
CC(Oc1ccccc1Cl)C(=O)/C=C/N(C)C (stereo not drawn)	-3.9	17.5*	0.1	10.2	102.3	4.4	/	/	7.3	2.9
CC1=NN(C(N)=S)C(=O)C1N=Nc1ccc(O)cc1 (stereo not drawn)	-31.3	-26.3	-0.1	-4.1	104.9	-3.7	/	/	/	/
Cc1ccc(OCC(=O)c2c(N)n(C)c(=O)n(C)c2=O)c([N+](=O)[O-])n1	22.5*	18.6*	12.2	/	90.5	81.8*	22.9	3.2	35.5*	17.2*
